# Measured values pooled from the literature.
# Each line is one published result; the experiments were not run side by side.
# DAPK1: Death-associated protein kinase 1 (DAPK1, Homo sapiens, UniProt P53355)
# RIOK3: Serine/threonine-protein kinase RIO3 (RIOK3, Homo sapiens, UniProt O14730)
# ACSL4: Long-chain-fatty-acid--CoA ligase 4 (ACSL4, Homo sapiens, UniProt O60488)
Compound,target,assay,setting,measurement,value
COc1ccc2oc(-c3ccc4nc(N)oc4c3)c/c(=N\c3ccccc3NC(=O)CCN)c2c1,DAPK1,binding,1 µM,remaining binding,104%
C1=C/COCc2cc(ccc2OCCN2CCCC2)Nc2nccc(n2)-c2cccc(c2)COC/1,DAPK1,binding,0.1 µM,remaining binding,64%
C[C@]1(O)CCCN(c2nc(Nc3ccc(S(=O)(=O)N[C@H]4CC[C@H](CN5CCN(c6ccc(C7CCC(=O)NC7=O)cc6F)CC5)CC4)cc3Cl)ncc2C(F)(F)F)C1 (stereo partly shown),RIOK3,"binding, competition with immobilised ligand",1 µM,remaining binding,52%
COc1cccc2c(N3CCC(CCP(=O)(O)O)CC3)ncnc12,"Ectonucleotide pyrophosphatase/phosphodiesterase family member 1 (Enpp1, Mus musculus, UniProt P06802)","binding, SPR",,residence time,9 min
Cc1cc(F)cc2c(CCC(=O)N[C@@H]3C(=O)NC[C@H]3O)c(-c3ccc(F)cc3)[nH]c12,"3',5'-cyclic-AMP phosphodiesterase 4D (PDE4D, Homo sapiens, UniProt Q08499)","enzyme activity, inhibitor",10 µM,inhibition,17%
C#Cc1cc(-c2cc(Nc3nc(N[C@@H](C)c4ccc(F)cn4)ncc3Cl)n[nH]2)ccc1C=O,"Serine/threonine-protein kinase 33 (STK33, Homo sapiens, UniProt Q9BYT3)","enzyme activity, inhibitor",0.2 µM,inhibition,7.93%
CCN1/C(=C/C(C)=O)Sc2ccc(F)cc21,"5-hydroxytryptamine receptor 1B (HTR1B, Homo sapiens, UniProt P28222)","ligand displacement, radioligand",10 µM,inhibition,1.73%
CNS(=O)(=O)c1ccc(Nc2ncc(C(F)(F)F)c(N3CCC[C@](C)(O)C3)n2)c(C)c1,"Mitogen-activated protein kinase 7 (MAPK7, Homo sapiens, UniProt Q13164)","binding, competition with immobilised ligand",1 µM,remaining binding,14%
O=C1NC(=O)C(Cc2ccc(N3CCN(c4ccccn4)CC3)cc2)S1 (stereo not shown),ACSL4,"enzyme activity, inhibitor",10 µM,inhibition,42%
C[C@]1(O)CCCN(c2nc(Nc3ccc(S(=O)(=O)N[C@H]4CC[C@H](CN5CCN(c6ccc(C7CCC(=O)NC7=O)cc6F)CC5)CC4)cc3F)ncc2C(F)(F)F)C1 (stereo partly shown),RIOK3,"binding, competition with immobilised ligand",1 µM,remaining binding,100%
COc1ccc(CC2SC(=O)NC2=O)cc1 (stereo not shown),ACSL4,"enzyme activity, inhibitor",10 µM,inhibition,13%
Cc1cc(S(=O)(=O)N[C@H]2CC[C@H](CN3CCN(c4ccc(C5CCC(=O)NC5=O)cc4F)CC3)CC2)ccc1Nc1ncc(C(F)(F)F)c(N2CCC[C@](C)(O)C2)n1 (stereo partly shown),RIOK3,"binding, competition with immobilised ligand",1 µM,remaining binding,58%
CCCCC(=O)Nc1ccc(-c2ccc3ncn(CCC)c(=O)c3c2)cn1,"Serine/threonine-protein kinase MAK (MAK, Homo sapiens, UniProt P20794)","binding, competition with immobilised ligand",0.5 µM,remaining binding,71%
